Here are results for two compounds from ChEMBL document CHEMBL4699542, “Design and synthesis of novel methoxypyridine-derived gamma-secretase modulators” (Bioorg Med Chem, 2020).

Data set [1] in a line: Drug level in plasma of transgenic J20 mouse overexpressing human APP at 100 mg/kg, po administered via gavage for 3 consecutive days and measured after 4 hrs post last dose on day 3 by HPLC-MS/MS analysis. In kind it is ADME, organism-based. As to conditions: time 3 day. The gist of the method:
(§1)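 Female J20 mice, 5–6 months old, given 25, 50 or 100 mg/kg orally (5% NMP/95% PEG300) daily for 3 days, n=5/dose. Plasma and brain taken 4 h after the final dose and analysed by LC-MS/MS. LLOQ was 1 ng/mL in plasma and 5 ng/g in brain.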

A short description of data set [2]: Apparent permeability from apical to basolateral membrane in MDCK-MDR1 cells. It is filed as ADME, cell-based, Canis lupus familiaris. To be noted: dog. The gist of the method:
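Apical-to-basolateral apparent permeability (×10⁻⁶ cm/s) measured across MDR1-MDCK cell monolayers.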

A short description of data set [3]: In vivo modulation of gamma secretase in transgenic J20 mouse overexpressing human APP assessed as reduction in plasma amyloid beta38 level at 25 mg/kg, po administered via gavage for 3 consecutive days and measured after 4 hrs post last dose on day 3 by meso scale discovery relative to control. In kind it is functional. Details: scale not given: the % may be the effect or the level left. To be noted: time 3 day. The gist of the method:
(§2)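 Female J20 mice, 5–6 months old (n=5/dose), dosed orally at 25, 50 or 100 mg/kg or with vehicle (5% NMP/95% PEG300) for 3 consecutive days. Plasma was taken 4 h after the final dose. Aβ38/40/42 measured by Meso Scale multiplex immunoassay, with % reduction relative to vehicle. Mean ± SEM, ANOVA.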

Data set [4] deals with Gamma-secretase. In words: Modulation of gamma secretase in human SH-SY5Y cells overexpressing wild type APP751 assessed as effect on amyloid beta42 level by meso scale discovery. In kind it is cell-based.
A further data set has as its target T1, Cytochrome P450 1A2 (Homo sapiens, UniProt P05177).
T1 sequence (P05177 whole entry): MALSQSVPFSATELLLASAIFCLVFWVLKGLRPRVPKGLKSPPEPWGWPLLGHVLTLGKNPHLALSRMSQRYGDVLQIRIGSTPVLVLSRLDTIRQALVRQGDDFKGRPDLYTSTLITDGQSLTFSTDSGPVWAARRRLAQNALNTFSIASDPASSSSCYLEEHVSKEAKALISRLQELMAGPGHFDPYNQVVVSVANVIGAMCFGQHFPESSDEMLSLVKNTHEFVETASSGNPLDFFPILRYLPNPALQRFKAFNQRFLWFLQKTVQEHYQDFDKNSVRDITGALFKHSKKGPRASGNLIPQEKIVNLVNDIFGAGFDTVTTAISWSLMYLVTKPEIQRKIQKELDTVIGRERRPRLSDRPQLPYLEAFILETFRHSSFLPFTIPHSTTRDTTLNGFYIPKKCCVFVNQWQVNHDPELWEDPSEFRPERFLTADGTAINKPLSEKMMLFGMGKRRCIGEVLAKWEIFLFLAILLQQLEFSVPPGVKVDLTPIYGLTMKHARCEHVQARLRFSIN
In words: Inhibition of recombinant CYP1A2 (unknown origin) by fluorescence-based assay. It is filed as ADME. The gist of the method: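 Recombinant CYP isoforms (five tested) screened for inhibition in fluorescence-based assays; IC50 in μM.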

Data set [5] can be described thus: Ratio of drug concentration in CD-1 mouse brain to plasma at 0.4 mg/kg, iv measured after 1 hr. In kind it is ADME, organism-based.
Data set [6] is described as follows: Metabolic stability in human liver microsomes assessed as parent compound remaining at 1 uM incubated for 30 mins. It is filed as ADME, Microsome. As to conditions: microsomes, 0.5 h, 1 µM. The gist of the method:
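Test compound at 1 μM incubated 30 min with human, rat or mouse liver microsomes (1 mg/mL); parent remaining expressed as %.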

Data set [7] can be described thus: Drug level in brain of transgenic J20 mouse overexpressing human APP at 25 mg/kg, po administered via gavage for 3 consecutive days and measured after 4 hrs post last dose on day 3 by HPLC-MS/MS analysis. To be noted: time 3 day, read-out: Ct. In kind it is ADME, organism-based. The gist of the method: as §1
Data set [8] can be described thus: Volume of distribution at steady state in CD-1 mouse at 1 mg/kg, iv administered as single dose measured up to 24 hrs. In kind it is ADME, organism-based. To be noted: in vivo. The gist of the method:
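Male CD-1 mice, 6–8 weeks old, single tail-vein dose in 3% NMP/45% PEG300/12% ethanol/40% sterile water. Retro-orbital plasma (K3EDTA) taken at 0.083, 0.25, 0.5, 1, 2, 4, 8 and 24 h, n=3/timepoint, analysed by HPLC/MS/MS. Non-compartmental analysis (Model 201, uniform weighting); Tmax read directly from the data.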

Data set [9] in a line: AUC infinity in CD-1 mouse at 1 mg/kg, iv administered as single dose measured up to 24 hrs. It is filed as ADME, organism-based. Also on record: route intravenous, dose 1 mg/kg, time <=24. To be noted: in vivo. The gist of the method:
(§3)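 Male CD-1 mice, 6–8 weeks old, single dose by tail vein (1 mg/kg, 3% NMP/45% PEG300/12% ethanol/40% water) or oral gavage (5 mg/kg, 5% NMP/95% PEG300). Retro-orbital plasma sampled 0.083 (iv only) to 24 h, n=3/timepoint, and analysed by HPLC/MS/MS. Non-compartmental analysis. Half-life taken from the terminal phase using ≥3 non-zero points after Tmax.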

Data set [10] deals with Gamma-secretase. In words: Modulation of gamma secretase in human SH-SY5Y cells overexpressing wild type APP751 assessed as inhibition of amyloid beta (35 to 42 residues) formation incubated for overnight by ELISA. In kind it is cell-based. The gist of the method:
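SHSY5Y-APP751 cells plated at 75K/well and incubated overnight at 37 °C, then treated 24 h over 10 concentrations ([…]–10 μM, 1:3.16 steps, in duplicate). Medium Aβ42 measured by sandwich ELISA (Aβ35–42 capture, AP-conjugated Aβ1–12 detection, CDP-Star luminescence) against an Aβ42 standard curve.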

Data set [11] can be described thus: Ratio of drug concentration in CD-1 mouse brain to plasma at 5 mg/kg, po measured after 1 hr. It is filed as ADME, organism-based. The gist of the method:
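Male CD-1 mice dosed once iv (1 mg/kg) or by oral gavage (5 mg/kg). Brain and plasma collected 1 h post dose (n=3/timepoint). Drug levels by HPLC/MS/MS; brain/plasma ratio calculated from these levels.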

Data set [12] is described as follows: Cmax in CD-1 mouse at 1 mg/kg, iv administered as single dose measured up to 24 hrs. It is filed as ADME, organism-based. Details: route intravenous, dose 1 mg/kg, time <=24. To be noted: in vivo. The gist of the method: as §3
A short description of data set [13]: Ratio of drug level in brain to plasma of transgenic J20 mouse overexpressing human APP at 100 mg/kg, po administered via gavage for 3 consecutive days and measured after 4 hrs post last dose on day 3 by HPLC-MS/MS analysis. It is filed as ADME, organism-based. As to conditions: 72 h, time 3 day. The gist of the method:
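Female J20 mice, 5–6 months old (n=5/dose), dosed by oral gavage once daily for 3 days in 5% NMP/95% PEG300 vehicle. Sacrificed 4 h after the day-3 dose. Plasma and brain drug levels measured by LC-MS/MS (LLOQ 1 ng/mL plasma, 5 ng/g brain). Ratio = brain level/plasma level.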

Data set [14] can be described thus: In vivo modulation of gamma secretase in transgenic J20 mouse overexpressing human APP assessed as reduction in plasma amyloid beta42 level at 25 mg/kg, po administered via gavage for 3 consecutive days and measured after 4 hrs post last dose on day 3 by meso scale discovery relative to control. It is filed as functional. As to conditions: time 3 day. Details: scale not given: the % may be the effect or the level left. The gist of the method: as §2

A short description of data set [15]: Tmax in CD-1 mouse at 5 mg/kg, po administered as single dose measured up to 24 hrs. In kind it is ADME, organism-based. To be noted: in vivo. The gist of the method: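 Male CD-1 mice, 6–8 weeks old, single oral gavage dose in 5% NMP/95% PEG300. Plasma (K3EDTA, retro-orbital, under isoflurane) taken at 0.25, 0.5, 1, 2, 4, 8 and 24 h, n=3/timepoint, analysed by HPLC/MS/MS. Non-compartmental extravascular analysis (Model 200); Tmax taken directly from the data.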

In the case of `CCn1nc2c(c1Nc1nc(-c3ccc(-n4cnc(C)c4)c(OC)n3)cs1)CCC2`, the concentration at 72 h is 726 ng/mL in data set [1] and 31 ng/g in data set [7]. In addition, the Papp in data set [2] is 29.6 10^-6 cm/s. In addition, the Activity in data set [3] turned out to be 19%; in data set [14], 29%. Besides, the IC50 on Gamma-secretase [4] is 19 nM; on Cytochrome P450 1A2 it was over 100000 nM; at Gamma-secretase [10] it was 33 nM. Besides, the BPR in [5] came to 0.37; in data set [11] it was 0.4; in data set [13] it was 0.46. The Stabilty in data set [6] worked out at 51%. This compound also returned a distribution volume (Vdss) in data set [8] of 2.234 L/kg. This compound also gave an AUC in data set [9] of 383 ng·h/mL. Besides, the peak concentration (Cmax) in [12] stood at 549 ng/mL. The Tmax in data set [15] came to 15 min.

`COc1nc(-c2csc(Nc3c4c(nn3CCF)CCCC4)n2)ccc1-n1cnc(C)c1`: the concentration at 72 h in data set [1] was found to be 183 ng/mL; in data set [7] it was 39 ng/g. In [2], the Papp is recorded as 32.6 10^-6 cm/s. For the same compound, the Activity in data set [3] and in data set [14] was 18% throughout. The IC50 at Gamma-secretase [4] was 14 nM; on Cytochrome P450 1A2 it was over 100000 nM; at Gamma-secretase [10], 47 nM. The BPR in data set [5] was 0.81; in data set [11], 0.68; in [13], 0.57. For the same compound, the Stabilty in data set [6] amounted to 100%. In addition, the distribution volume (Vdss) in data set [8] stood at 2.826 L/kg. Also, in data set [9], the AUC was found to be 288 ng·h/mL. The Cmax in data set [12] came out at 309 ng/mL. Further, the Tmax in data set [15] is 60 min.
